# The list is not random: actives were taken first. Their share in the collection is about 3.2%.
# DAGLB inhibitor: diacylglycerol lipase beta (human) inhibition; HEK293T DAGLB membrane lysate, EnzChek fluorogenic substrate; hit rate 0.059% among 340,000; Q8NCG7; inhibition, % at 5.17 µM; AID 504411; in the data active means inhibition above about 34%;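 further: 0% = enzyme with vehicle and 100% = wells lacking enzyme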
# Target sequence (Q8NCG7 whole entry, looked up): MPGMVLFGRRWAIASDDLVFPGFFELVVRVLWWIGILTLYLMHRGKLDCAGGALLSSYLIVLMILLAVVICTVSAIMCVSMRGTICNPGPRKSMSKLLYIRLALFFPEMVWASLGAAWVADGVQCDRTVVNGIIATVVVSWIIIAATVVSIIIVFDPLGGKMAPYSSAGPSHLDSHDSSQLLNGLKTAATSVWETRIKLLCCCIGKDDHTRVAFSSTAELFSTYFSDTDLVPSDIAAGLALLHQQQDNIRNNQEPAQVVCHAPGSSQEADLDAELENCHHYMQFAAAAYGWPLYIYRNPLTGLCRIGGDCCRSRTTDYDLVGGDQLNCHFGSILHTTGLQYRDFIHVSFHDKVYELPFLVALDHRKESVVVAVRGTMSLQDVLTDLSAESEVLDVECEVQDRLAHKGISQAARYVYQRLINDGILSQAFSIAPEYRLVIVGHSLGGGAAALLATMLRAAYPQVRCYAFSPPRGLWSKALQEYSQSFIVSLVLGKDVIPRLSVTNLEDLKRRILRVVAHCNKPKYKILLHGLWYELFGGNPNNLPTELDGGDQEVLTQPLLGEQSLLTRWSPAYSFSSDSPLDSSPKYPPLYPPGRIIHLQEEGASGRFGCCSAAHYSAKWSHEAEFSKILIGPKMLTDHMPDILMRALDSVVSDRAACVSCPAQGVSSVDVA
# PRMT1 inh: blocks human protein arginine methyltransferase 1. AID 652257. inhibition, % at 2.79 µM. recombinant PRMT1, activity-based probe fluorescence polarization. hit rate 1.3% among 370,000. Q99873;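 active means inhibition above about 21% made by adding two undisclosed values, limit read from the data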
# LEDGF integ inh: blocks HIV-1 LEDGF/p75-dependent DNA integration. hit rate 0.64% among 370,000. inhibition, % at 3.7 µM. TR-FRET IN-LEDGF/p75 DNA integration, Eu/Cy5;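 active means inhibition above the screen-wide mean plus 3 SD, cut at about 13% in these data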;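 further: signal is the Cy5 over europium emission ratio at 671 and 618 nm; 0% = plate median of compound wells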
# rCAG RNA binder: r(CAG) repeat RNA binding; TO-PRO-1 dye displacement fluorescence; inhibition, % at 3 µM; hit rate 1.3% among 370,000; AID 651821;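 active means inhibition above the plate cutoff, the mean of all test compounds on that plate plus 3 SD, cut at about 35% in these data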;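 further: 0% = DMSO alone and 100% = 100 µM mitoxantrone as full dye displacement; higher means more dye released from RNA so lower well fluorescence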
# ABHD4 inh: inhibits mouse alpha/beta hydrolase domain 4; Q8VD66; purified mABHD4, FP-Rh probe fluorescence polarization; inhibition, % at 8.92 µM; hit rate 0.54% among 370,000;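 active means inhibition exceeding the mean over every tested compound plus 3 SD, cut at about 30% in these data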;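 further: 0% = plate median of compound wells and 100% = S159A mutant with DMSO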
#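 Assay system: Wild-type mouse ABHD4 protein | Medium: HEPES pH 7.0 buffer, 150 mM NaCl, 0.01% Pluronic F-127 | Incubation: Enzyme–compound pre-incubation 45 min, then probe 60 min, both 25 °C | Technique: Fluorescence polarization with parallel and perpendicular emission, 525/598 nm | Evaluation: % inhibition of FP-Rh probe binding versus controls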
# HTRA1 inhibitor: HTRA1 (human) protease inhibition; Q92743; hit rate 0.5% among 340,000; inhibition, % at 5.96 µM; recombinant HTRA1, FP-rhodamine activity-based probe, fluorescence polarization; in the data active means inhibition above about 36%;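 further: 0% = enzyme with DMSO and 100% = wells lacking enzyme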
# rCAG binder conf: r(CAG) RNA repeat binding, confirmation. inhibition, % at 3 µM. shares compounds with rCAG RNA binder. TO-PRO-1 dye displacement fluorescence. hit rate 70% among 4,300;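 active means inhibition above a per-plate cutoff, the mean inhibition of sample wells plus 3 SD, cut at about 35% in these data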;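 further: loss of TO-PRO-1 fluorescence as compound displaces dye from 1x1 AA loop RNA; 0% = DMSO only wells and 100% = 100 µM mitoxantrone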
# dCAG dye counter: DNA CAG dye complex inhibition counter-screen; shares compounds with rCAG RNA binder; d(CAG) DNA oligo TO-PRO-1 dye displacement, fluorescence; inhibition, % at 3 µM; hit rate 94% among 4,300;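 active means inhibition above its plate's cutoff, the mean test-well inhibition plus 3 SD, cut at about 4.8% in these data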;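 further: 0% = DNA dye mix with DMSO and 100% = 100 µM mitoxantrone; hits displace the dye from DNA and so lower well fluorescence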
# dCAG dye DR: DNA CAG dye complex inhibition, dose response counter-screen. shares compounds with rCAG RNA binder. DNA CAG/GTC duplex TO-PRO-1 dye displacement fluorescence. IC50, µM. hit rate 20% among 250. AID 686960; in the data active means IC50 below about 10 µM
# * = called active by the depositor; i = inactive; nt = not tested or not shown.
SMILES,DAGLB inhibitor,PRMT1 inh,LEDGF integ inh,rCAG RNA binder,ABHD4 inh,HTRA1 inhibitor,rCAG binder conf,dCAG dye counter,others
Cc1ccc(S(=O)(=O)N2[C@@H](c3cccc(C)c3)C(C(=O)O)=C[C@H]2CC2CCCC2)cc1,2,3,-3,49*,0,-5,52*,18*,
COc1cc(/C=C2\SC(=Nc3ccccc3)N(Cc3ccco3)C2=O)ccc1OC(C)C(=O)O (stereo unspecified),2,-2,4,67*,-19,-19,71*,29*,dCAG dye DR=i
CCOC(=O)c1sc(NS(=O)(=O)c2cc(C)ccc2C)nc1C,7,-4,2,44*,-19,-6,32,7.7*,
S=c1[nH]nc(COc2ccccc2)n1/N=C/c1ccc(Cl)cc1Cl,12,0,-2,12,-3,-11,nt,nt,
N=C1/C(=C/c2cccs2)C(=O)N=C2SN=C(SCc3ccccc3)N12,33,-1,2,75*,-52,-50,82*,50*,
Oc1nc(Nc2ccc(F)cc2)sc1/C=C1\C=Nc2ccccc21,1,-2,-2,48*,-2,-14,25,14*,
Cc1ccc(Cn2cc(CN3[C@H](c4ccccc4)COc4cc(Br)ccc4S3(=O)=O)nn2)cc1,nt,-4,0,66*,-45,nt,51*,19*,
CCCC(Oc1ccc(Br)cc1)c1nc2c3cc(OC)c(OC)cc3nc(=S)n2[nH]1 (stereo unspecified),-2,-4,1,4,1,4,nt,nt,
O=C1CC(SCCc2nc3ccccc3[nH]2)C(=O)N1c1ccc(F)cc1 (stereo unspecified),-2,19,0,7,-2,2,nt,nt,
CCCNc1cc(=O)n(C)c(=O)n1C,-1,0,-1,1,1,-1,nt,nt,
COc1ccc([C@H]2C(C(=O)O)=C[C@@H](CC3CCCC3)N2S(=O)(=O)c2ccc(C)cc2)cc1OC,2,3,4,56*,14,-5,52*,17*,
Cc1c(NC(=O)c2ccc(S(=O)(=O)N3CCOCC3)cc2)cccc1[N+](=O)[O-],-4,2,-4,4,-1,0,nt,nt,
CCOC(=O)c1c(NC(=O)/C=C/C(=O)O)sc(C)c1-c1ccc(C(C)(C)C)cc1,20,11,2,80*,-5,-71,73*,34*,dCAG dye DR=7.6*
C=CCSc1nnc(-c2ccccc2N=Cc2c(C)[nH]n(-c3ccccc3)c2=O)c(=O)[nH]1,1,1,-1,41*,5,4,33,9.6*,
CC(=O)c1ccc(OCc2cn(CC(=O)c3ccc(O)cc3)nn2)cc1,-1,1,4,3,8,-1,nt,nt,
CCOC(=O)Cc1cc(=O)n(-c2nc3ccccc3s2)[nH]1,13,10,3,73*,4,49*,34,12*,
N#Cc1c(NC(=O)c2ccc(Cn3cc(Br)cn3)o2)sc2c1CCCCC2,-9,0,1,15,-13,-47,nt,nt,
Cc1cc(NS(=O)(=O)c2ccc(NC(=O)/C=C/c3ccccc3Cl)cc2)no1,6,0,-1,71*,-48,-45,56*,23*,
COC(=O)c1c(NC(=O)CCC(=O)O)sc(Cc2ccccc2)c1C,3,3,-4,33,-3,5,nt,nt,
CN1/C(=C\C(=O)c2cccs2)C(C)(C)c2ccccc21,-6,0,0,1,2,-6,nt,nt,
CC1CCc2c(C(=O)Nc3cccc(-c4nn[nH]n4)c3)csc2C1 (stereo unspecified),2,0,3,65*,-52,-34,46*,13*,
CCOc1cc(/C=C2/SC(=S)NC2=O)ccc1OC(=O)c1ccco1,13,5,-3,72*,-31,-18,79*,43*,

# Screening results as filed in PubChem.
